Experiments:
[1] = target: T1, Progesterone receptor (Rattus norvegicus) (UniProt Q63449); assay: inhibitory activity against progesterone receptor (PR) in ovariectomized mature female rat complement C3 model; type: functional
T1 sequence (whole entry): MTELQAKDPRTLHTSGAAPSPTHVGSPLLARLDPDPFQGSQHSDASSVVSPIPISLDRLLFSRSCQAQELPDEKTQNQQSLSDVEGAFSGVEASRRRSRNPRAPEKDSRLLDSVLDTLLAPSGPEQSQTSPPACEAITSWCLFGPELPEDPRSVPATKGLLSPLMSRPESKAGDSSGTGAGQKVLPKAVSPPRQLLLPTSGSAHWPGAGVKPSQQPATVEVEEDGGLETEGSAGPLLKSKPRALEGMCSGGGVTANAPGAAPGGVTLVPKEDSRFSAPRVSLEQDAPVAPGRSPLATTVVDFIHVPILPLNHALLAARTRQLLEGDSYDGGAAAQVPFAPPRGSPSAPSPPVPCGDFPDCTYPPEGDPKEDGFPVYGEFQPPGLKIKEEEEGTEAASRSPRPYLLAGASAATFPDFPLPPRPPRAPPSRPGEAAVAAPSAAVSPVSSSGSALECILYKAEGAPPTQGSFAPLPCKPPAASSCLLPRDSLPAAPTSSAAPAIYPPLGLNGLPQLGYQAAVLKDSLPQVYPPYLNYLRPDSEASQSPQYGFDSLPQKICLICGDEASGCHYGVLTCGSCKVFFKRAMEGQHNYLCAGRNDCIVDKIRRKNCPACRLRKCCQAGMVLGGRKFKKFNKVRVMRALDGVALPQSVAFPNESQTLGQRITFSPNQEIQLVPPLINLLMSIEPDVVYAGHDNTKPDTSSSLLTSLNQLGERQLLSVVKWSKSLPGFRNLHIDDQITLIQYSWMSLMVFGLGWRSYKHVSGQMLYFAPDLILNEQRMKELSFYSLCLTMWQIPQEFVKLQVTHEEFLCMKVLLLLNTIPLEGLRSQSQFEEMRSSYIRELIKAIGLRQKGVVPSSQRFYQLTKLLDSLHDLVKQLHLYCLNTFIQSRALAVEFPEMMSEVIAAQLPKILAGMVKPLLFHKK
Summary of the method: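 Adult ovariectomized rats given oral doses; read-out is reversal of progestin down-regulation of estrogen-induced complement C3 synthesis in uterine epithelium. ED50 averaged from at least duplicate determinations.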

Estrogen receptor = Estrogen receptor (Homo sapiens, UniProt Q92731+P03372); assay: Antagonist activity against the Estrogen Receptor (ER); type: functional
Progesterone receptor [2] = target: T2, Progesterone receptor (Homo sapiens, UniProt P06401); assay: Antagonist activity against progesterone receptor (PR) in an alkaline phosphatase assay in the T47D human breast carcinoma cell line; type: functional, cell-based
T2 sequence (P06401 whole entry): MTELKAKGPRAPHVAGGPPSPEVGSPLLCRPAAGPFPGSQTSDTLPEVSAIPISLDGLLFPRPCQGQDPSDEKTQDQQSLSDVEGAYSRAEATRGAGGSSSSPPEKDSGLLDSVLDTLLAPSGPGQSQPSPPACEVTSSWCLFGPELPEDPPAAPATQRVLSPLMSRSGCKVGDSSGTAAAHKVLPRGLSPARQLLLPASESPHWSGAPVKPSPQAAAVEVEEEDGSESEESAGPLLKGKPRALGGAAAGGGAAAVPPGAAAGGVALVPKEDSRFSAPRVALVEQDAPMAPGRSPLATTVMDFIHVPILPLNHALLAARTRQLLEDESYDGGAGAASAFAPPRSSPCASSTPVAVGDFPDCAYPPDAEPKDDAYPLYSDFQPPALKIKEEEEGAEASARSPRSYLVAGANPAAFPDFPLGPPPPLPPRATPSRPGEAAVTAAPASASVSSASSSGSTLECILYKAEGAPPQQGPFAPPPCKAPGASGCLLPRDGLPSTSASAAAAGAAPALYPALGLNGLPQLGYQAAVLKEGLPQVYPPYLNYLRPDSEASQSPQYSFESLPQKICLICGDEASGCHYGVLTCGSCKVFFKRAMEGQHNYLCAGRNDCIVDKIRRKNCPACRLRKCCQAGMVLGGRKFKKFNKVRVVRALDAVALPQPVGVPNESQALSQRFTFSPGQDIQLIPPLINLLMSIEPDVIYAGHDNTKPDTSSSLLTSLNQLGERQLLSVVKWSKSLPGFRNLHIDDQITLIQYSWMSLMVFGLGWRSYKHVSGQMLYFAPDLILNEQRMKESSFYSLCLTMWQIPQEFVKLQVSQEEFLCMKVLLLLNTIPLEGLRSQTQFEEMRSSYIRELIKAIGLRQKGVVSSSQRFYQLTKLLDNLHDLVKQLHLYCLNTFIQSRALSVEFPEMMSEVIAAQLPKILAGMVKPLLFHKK

[3] = target: T1, Progesterone receptor (Rattus norvegicus); assay: Inhibitory activity against progesterone receptor (PR) in ovariectomized mature female rat decidualization model; type: functional
Summary of the method: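 Ovariectomized mature rats dosed orally for 7 days, with progesterone 5.6 mg/kg SC given alongside; vehicle-only controls. Decidual response (D/C) measured 24 h after the final treatment, seven animals per point. ED50 averaged from at least duplicate determinations.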

Progesterone receptor [4] = target: T2, Progesterone receptor; assay: Antagonist activity against the Progesterone Receptor (PR); type: functional
Summary of the method: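 Antagonism run in CV-1 cells co-transfected with hPR and PRE-luciferase plasmids, with luciferase read-out; IC50 taken as the mean of at least duplicate determinations.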

[5] = Area under the curve (AUC) for the compound in female rats for a dose of 1 mg/kg administered intravenously.; type: ADME, organism-based; design: dose 1 mg/kg, route intravenous; conditions: rat, in vivo, iv
Progesterone receptor [6] = target: T2, Progesterone receptor; assay: Antagonist activity against progesterone receptor (PR) in an assay using PRE-luciferase plasmid co-transfected CV-1 cells; type: functional, cell-based
Summary of the method: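 CV-1 cells cotransfected with hPR and PRE-luciferase plasmids, luciferase read-out; IC50 averaged from at least duplicate determinations.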

[7] = Half life in female rats for a dose of 1 mg/kg administered intravenously.; type: ADME, organism-based; design: dose 1 mg/kg, route intravenous; conditions: rat, in vivo, iv
Progesterone receptor [8] = target: T2, Progesterone receptor; assay: Agonist activity against progesterone receptor (PR) in an alkaline phosphatase assay in the T47D human breast carcinoma cell line; type: functional, cell-based
Summary of the method: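 T47D human breast carcinoma cells scored for PR agonism via alkaline phosphatase read-out; EC50 taken as the mean of at least duplicate determinations.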

[9] = Plasma clearance (Cl) for the compound in female rats for a dose of 1 mg/kg administered intravenously; type: ADME, organism-based; design: dose 1 mg/kg, route intravenous; conditions: rat, iv, read-out: Clp (converted)

Compound | ED50 [1] [mg/kg] | IC50 (Estrogen receptor) [nM] | IC50 (Progesterone receptor [2]) [nM] | ED50 [3] [mg/kg] | IC50 (Progesterone receptor [4]) [nM] | AUC [5] [ng·h/mL] | IC50 (Progesterone receptor [6]) [nM] | half-life [7] [h] | EC50 (Progesterone receptor [8]) [nM] | clearance [9] [mL/min/kg]
CC1(C)OC(=O)Nc2ccc(-c3ccc(F)c(Cl)c3)cc21 | 2.5 | > 10000 | 23 | 1 |  |  |  |  |  | 
CC1(C)OC(=O)Nc2ccc(-c3cc(F)cc(C#N)c3)cc21 | 1 | > 10000 |  | 0.3 | 15.9 | 3690 | 15.9 | 7.7 | 90 | 3.67
CC1(C)OC(=O)Nc2ccc(-c3coc(C#N)c3)cc21 |  |  | 8 | 0.9 | 40.2 |  | 40.2 |  |  | 
CC1(C)OC(=O)Nc2ccc(-c3csc(C#N)c3)cc21 |  |  |  | 1.7 | 6.7 |  | 6.7 |  | 61.1 | 
